# Active and inactive are the calls of the source. The rule behind the calls is not given here.
# Experiments:
# [1] = Induction of cleavage arrest in embryonic cells of Xenopus laevis stage 8 blastulae at 0.5 ug/mL after 20 hrs by animal cap assay; assay type: functional
# In short: (§1)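 Single inner-surface cells taken from animal caps of X. laevis stage 8 blastulae, freed in Ca/Mg-free medium (50 mM phosphate, 35 mM NaCl, 1 mM KCl, pH 7.0). Two or three cells per well in NAM/2 with 2 mg/mL γ-globulin, non-nutritive. Test concentrations 0.1, 0.5, 2, 10, 50 and 200 µg/mL. Cultured 20 h at 25 °C. Read-out: percentage of cells with cleavage arrest.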
# Xenopus laevis = species: Xenopus laevis; assay: Induction of cleavage arrest in embryonic cells of Xenopus laevis stage 8 blastulae after 20 hrs by animal cap assay; assay type: functional, cell-based; in short: as §1
SMILES,Activity [1],Activity (Xenopus laevis)
CCCCC/C=C/C=C/C(=O)OCC1=C[C@@H]2C(=O)[C@]3(C=C(C)[C@H](O)[C@@]3(O)[C@@H]1O)[C@H](C)C[C@@H]1[C@H]2C1(C)C,>75%,–
CCCCC/C=C/C=C/C(=O)O[C@@H]1C(CO)=C[C@@H]2C(=O)[C@]3(C=C(C)[C@H](O)[C@@]13O)[C@H](C)C[C@@H]1[C@H]2C1(C)C,>75%,–
CCCCCCCCCC(=O)OCC1=C[C@@H]2C(=O)[C@]3(C=C(C)[C@H](O)[C@@]3(O)[C@@H]1O)[C@H](C)C[C@@H]1[C@H]2C1(C)C,>75%,–
CCCCC/C=C\C=C\C(=O)O[C@H]1C(C)=C[C@]23C(=O)[C@@H](C=C(CO)[C@@H](OC(C)=O)[C@]12O)[C@H]1[C@@H](C[C@H]3C)C1(C)C,>75%,–
CCCCC/C=C\C=C\C(=O)OCC1=C[C@@H]2C(=O)[C@]3(C=C(C)[C@H](O)[C@@]3(O)[C@@H]1O)[C@H](C)C[C@@H]1[C@H]2C1(C)C,>75%,–
CCCCC/C=C/C=C/C(=O)O[C@H]1C(C)=C[C@]23C(=O)[C@@H](C=C(COC(C)=O)[C@@H](O)[C@]12O)[C@H]1[C@@H](C[C@H]3C)C1(C)C,>75%,–
CCCCC/C=C\C=C\C(=O)O[C@H]1C(C)=C[C@]23C(=O)[C@@H](C=C(COC(C)=O)[C@@H](O)[C@]12O)[C@H]1[C@@H](C[C@H]3C)C1(C)C,>75%,–
CCCCC/C=C/C=C/C(=O)O[C@H]1C(C)=C[C@]23C(=O)[C@@H](C=C(CO)[C@@H](O)[C@]12O)[C@H]1[C@@H](C[C@H]3C)C1(C)C,>75%,–
CCCCC/C=C\C=C\C(=O)O[C@H]1C(C)=C[C@]23C(=O)[C@@H](C=C(CO)[C@@H](O)[C@]12O)[C@H]1[C@@H](C[C@H]3C)C1(C)C,>75%,–
C=C1[C@H](OC(C)=O)[C@@H](OC(=O)c2ccccc2)[C@@H](OC(C)=O)C(C)(C)[C@H]2O[C@](O)([C@H](C)C2=O)[C@@]2(OC(C)=O)C[C@H](C)[C@H](OC(C)=O)[C@@H]2[C@H]1OC(C)=O,–,inactive
C=C1[C@H](OC(=O)c2ccccc2)[C@H]2[C@@H](OC(C)=O)[C@](C)(O)[C@H](OC(C)=O)[C@]2(O)C(=O)[C@@H](C)[C@H]2O[C@@H]2C(C)(C)C(=O)[C@H](O)[C@H]1OC(=O)c1ccccc1,–,inactive
